For 8 compounds, logD and IC50 results are on record in ChEMBL document CHEMBL1759995, “Potential CRF1R PET imaging agents: N-fluoroalkyl-8-(6-methoxy-2-methylpyridin-3-yl)-2,7-dimethyl-N-alkylpyrazolo[1,5-a][1,3,5]triazin-4-amines” (Bioorg Med Chem Lett, 2011).

Usually logD stands for the decadic logarithm of the distribution of all forms, ionised or not, between an organic phase and buffer at a given pH. A word on the IC50: it is the point on the concentration scale where inhibition reaches its midpoint. Higher therefore signals weaker potency in that assay.

A short description of data set [1]: Lipophilicity, log D of the compound in octanol-phosphate buffer at pH 7.4 by Shake flask method. The data set is classed as physicochemical. The method in brief:
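Shake-flask partitioning between 25 mM phosphate buffer (pH 7.4) and octanol, both pre-saturated by mixing and standing overnight. A 1.0 mg sample dissolved in 1 mL octanol and added to 50 mL octanol-saturated buffer.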

In data set [2] the target is T1, Corticotropin-releasing factor receptor 1 (Rattus norvegicus, UniProt P35353).
T1 sequence (P35353 whole entry): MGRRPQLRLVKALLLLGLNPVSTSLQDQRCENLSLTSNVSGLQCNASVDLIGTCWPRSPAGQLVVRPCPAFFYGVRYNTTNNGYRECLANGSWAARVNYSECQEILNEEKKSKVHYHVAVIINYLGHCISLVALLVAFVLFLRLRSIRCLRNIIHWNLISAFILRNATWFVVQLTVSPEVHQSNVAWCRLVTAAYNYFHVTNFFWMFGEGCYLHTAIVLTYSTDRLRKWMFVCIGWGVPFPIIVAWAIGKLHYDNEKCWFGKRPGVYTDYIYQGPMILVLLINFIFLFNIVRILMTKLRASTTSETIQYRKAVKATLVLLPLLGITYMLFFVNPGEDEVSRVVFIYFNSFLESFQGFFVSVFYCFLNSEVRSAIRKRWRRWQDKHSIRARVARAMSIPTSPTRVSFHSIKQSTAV
As to the kind of experiment: Displacement of [125I]-o-CRF from CRF1 receptor in rat frontal cortex by rapid filtration technique. In kind it is tissue-based. An outline of the steps:
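Frozen rat frontal cortex homogenized in 50 mM HEPES (pH 7.0 at 23 °C) with MgCl2, EGTA, protease inhibitors, 0.005% Triton X-100, bacitracin and 0.1% ovalbumin; pellet washed twice by centrifugation at 32,000 g. Membranes (25 µg/well) incubated with 150 pM 125I-o-CRF and compounds 2 h at 21 °C. Bound ligand captured on PEI-treated GF/B filters, washed with ice-cold PBS/0.01% Triton. IC50 from inhibition of specific binding.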
In general terms: In a radioligand displacement assay an active substance lowers the binding of a labelled ligand.

`CCN(CCF)c1nc(C)nc2c(-c3ccc(OC)nc3C)c(C)nn12` returned a logD in data set [1] of 4.5. The IC50 in data set [2] is 5.8 nM.
`COCCN(CCF)c1nc(C)nc2c(-c3ccc(OC)nc3C)c(C)nn12` came in with a logD in data set [1] of 4.6. In addition, in data set [2], the IC50 was 5.5 nM.
Consider `CCN(CCCF)c1nc(C)nc2c(-c3ccc(OC)nc3C)c(C)nn12`, for which the logD in data set [1] turned out to be 4.8. In data set [2], the IC50 is 1.6 nM.
`COCCN(CCCF)c1nc(C)nc2c(-c3ccc(OC)nc3C)c(C)nn12`: the logD in data set [1] stood at 4.1. This compound also showed an IC50 in data set [2] of 1.9 nM.
`COc1ccc(-c2c(C)nn3c(N(CCC#N)CCCF)nc(C)nc23)c(C)n1` had a logD in data set [1] of 3.5. In data set [2], this compound displayed an IC50 of 6.5 nM.
Regarding `COCCN(CCCF)c1nc(C)nc2c(-c3ccc(OC)nc3)c(C)nn12`, the logD in data set [1] turned out to be 3.4. The compound further showed an IC50 in data set [2] of 35 nM.
Regarding `COCCN(CCCF)c1nc(C)nc2c(-c3cnc(OC)nc3)c(C)nn12`, in data set [1], the logD is 3.2. For the same compound, the IC50 in data set [2] came out at 390 nM.
The like results for `COCCN(CCCF)c1nc(C)nc2c(-c3cnc(OC)nc3OC)c(C)nn12` were, in that order, 1.8 and greater than 10000 nM.
